Results pooled from the literature.
Compare with care: the assays were run in different laboratories.

For `OC[C@H]1O[C@@H](c2ccc(Cl)c(Cc3ccc(O[C@H]4CCOC4)cc3)c2)[C@H](O)[C@@H](O)[C@@H]1O`, the AUC was 1450 ng·h/mL (CD-1 mouse; plasma; intravenous; 5 mg/kg).
The AUC(0-inf) of `Cc1nc(-c2cnc(NC(C)C)n(C)c2=O)ccc1Oc1ccnc(-c2cnn(C)c2)c1` is reported as 285000 ng·h/mL (female mouse; plasma; oral; 30 mg/kg; single dose).
For `COc1ccc2nccc(N3CCc4c(cc(Cn5ccnc5)cc4-c4cn(C)nc4C(F)(F)F)C3=O)c2c1`, the AUC(0-inf) was 1840 ng·h/mL (male CD-1 mouse; plasma; intravenous; 3 mg/kg).
`COC(=O)CN(CCCc1ccccc1)CC(=O)N[C@@H](Cc1c[nH]cn1)c1nc(C)no1` has an AUC of 200 ng·h/mL (male C57BL/6 mouse; plasma; intraperitoneal; 30 mg/kg).
`CC(C)(O)c1cn(-c2ccc(-c3cc(F)c(CO)c(S(C)(=O)=O)c3)cc2F)c(C(C)(C)c2c(Cl)cccc2Cl)n1` gave an AUC of 7.4 µM·h (male C57BL/6 mouse; serum; oral; 10 mg/kg).
With `NC[C@@H]1O[C@H](O[C@H]2[C@@H](O)[C@H](O[C@@H]3[C@@H](O)[C@H](N)C[C@H](N)[C@H]3O[C@H]3O[C@H](CO)[C@@H](O)[C@H](O)[C@H]3N)O[C@@H]2CO)[C@H](N)[C@@H](O)[C@@H]1O` the AUC was 30600 ng·h/mL (male BALB/c mouse; plasma; intravenous; 15 mg/kg).
The AUC of `CCN1CCN(Cc2cc(NC(=O)c3ccc(C)c(-c4ccc5nc(NC(=O)C6CC6)cn5n4)c3)cc(C(F)(F)F)c2)CC1` is reported as 1070 ng·h/mL (Swiss mouse; plasma; intraperitoneal; 3 mg/kg).
For `Cc1ccc2cncc(N3CCc4c(cc(Cn5ccnc5)cc4-c4cn(C)nc4C(F)(F)F)C3=O)c2c1`, the AUC(0-inf) was 36300 ng·h/mL (male CD-1 mouse; plasma; oral; 50 mg/kg).
For `CC[C@H](C)[C@@H]1NC(=O)[C@@](C)(NC(=O)[C@H](CCCNC(=N)N)NC(=O)[C@H](CC(C)C)NC(=O)[C@@H](NC(=O)[C@H](CCC(N)=O)NC(=O)[C@H](CC(C)C)NC(C)=O)[C@@H](C)O)CCCC=CCCC[C@@](C)(C(=O)N[C@@H](CC(C)C)C(=O)N[C@@H](Cc2ccc3ccccc3c2)C(N)=O)NC(=O)[C@H](CCCNC(=N)N)NC(=O)[C@H](CCC(N)=O)NC1=O`, the AUC was 76 µM·h (male BALB/c mouse; plasma; intravenous; 5 mg/kg).
For `CC(C)(O)c1cn(-c2ccc(-c3cc(F)c(CO)c(S(C)(=O)=O)c3)cc2)c(C(C)(C)c2cccc(F)c2Cl)n1`, the AUC was 6.9 µM·h (male C57BL/6 mouse; serum; oral; 10 mg/kg).
With `Cc1noc([C@H](Cc2c[nH]cn2)NC(=O)CN(CCCc2ccccc2)CC(=O)O)n1` the AUC was 1900 ng·h/mL (male C57BL/6 mouse; plasma; intraperitoneal; 30 mg/kg).
For `CC(C)(C)c1ccc(O)c(CN(Cc2cc(C(C)(C)C)ccc2O)C2CCC(NC(N)=O)CC2)c1` (stereo not drawn), the AUC(0-inf) was 6620 ng·h/mL (male C57BL/6 mouse; plasma; oral; 10 mg/kg; single dose).
